Source: ChEMBL document CHEMBL1275265, “Synthesis and biological evaluation of N-antipyrine-4-substituted amino-3-chloromaleimide derivatives” (Eur J Med Chem, 2010)
Values after ≈ are worked out from the molar mass of the structure shown. Active and inactive are the calls of the source. No cut-off for these calls is given here.

Assays:
Salmonella typhimurium = assay: Antibacterial activity against Salmonella Typhimurium ATCC 14028 at < 100 ug/mL by agar dilution method; format: functional, organism-based; conditions: Salmonella enterica subsp. enterica serovar Typhimurium
How it was run: (§1)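 Agar dilution on 1 mL Mueller-Hinton agar slants. Compounds were serially two-fold diluted in DMSO (final DMSO ≤2%) to give 10–100 µg/mL in the medium. Bacteria were grown on MHA at 35 °C for 24 h, suspended in 0.86% saline at 1.5 × 10^8 cell/mL (0.5 McFarland), and 1 µL was added per slant. Slants were incubated at 35 °C. Drug-free blank included; each assay run three times; MIC recorded.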

Proteus mirabilis = assay: Antibacterial activity against Proteus mirabilis ATCC 25933 at < 100 ug/mL by agar dilution method; format: functional, organism-based; how it was run: as §1
Aspergillus flavus = assay: Antifungal activity against Aspergillus flavus ATCC 9170 by agar dilution method; format: functional, organism-based
How it was run: (§2)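 Filamentous fungi (hyalohyphomycetes, dermatophytes) were grown on SDA. Spore suspensions were set to 1.0–5.0 × 10^6 spores/mL by hemocytometer count. 1 µL was inoculated onto 1 mL SDA slants holding compound at 10–100 µg/mL (two-fold DMSO dilutions, final DMSO ≤2%), then incubated at 28–30 °C. Drug-free blank and ketoconazole control included; repeated three times; MIC determined.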

Aspergillus niger = assay: Antifungal activity against Aspergillus niger ATCC 9092 by agar dilution method; format: functional, organism-based; how it was run: as §2
Microsporum canis = assay: Antifungal activity against Microsporum canis C112 by agar dilution method; format: functional, organism-based; how it was run: as §2
Candida albicans = assay: Antifungal activity against Candida albicans ATCC 10231 by agar dilution method; format: functional, organism-based
How it was run: (§3)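 Yeasts were grown on Sabouraud dextrose agar and adjusted to 1.0–5.0 × 10^6 cell/mL (0.5 McFarland). Agar dilution used 1 mL SDA slants holding two-fold DMSO dilutions of compound at 10–100 µg/mL, with final DMSO ≤2%. 1 µL of inoculum was added per slant, then incubated at 35 °C. Drug-free blank and ketoconazole positive control included; triplicate runs; MIC read.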

Pichia kudriavzevii = assay: Antifungal activity against Candida krusei ATCC 6582 by agar dilution method; format: functional, organism-based; how it was run: as §3
[1] = tested on: Staphylococcus saprophyticus; assay: Antibacterial activity against Staphylococcus saprophyticus ATCC 35552 at < 100 ug/mL by agar dilution method; format: functional, organism-based; how it was run: as §1
Streptococcus agalactiae = assay: Antibacterial activity against Streptococcus agalactiae ATCC 13813 at < 100 ug/mL by agar dilution method; format: functional; how it was run: as §1
Pseudomonas aeruginosa = assay: Antibacterial activity against Pseudomonas aeruginosa ATCC 27853 at < 100 ug/mL by agar dilution method; format: functional, organism-based; how it was run: as §1
Staphylococcus aureus [2] = assay: Antibacterial activity against Staphylococcus aureus ATCC 6538P at < 100 ug/mL by agar dilution method; format: functional, organism-based; how it was run: as §1
Aspergillus fumigatus = assay: Antifungal activity against Aspergillus fumigatus ATCC 26934 by agar dilution method; format: functional; how it was run: as §2
Cryptococcus neoformans = assay: Antifungal activity against Cryptococcus neoformans ATCC 32264 by agar dilution method; format: functional; how it was run: as §3
Nannizzia gypsea = assay: Antifungal activity against Microsporum gypseum C115 by agar dilution method; format: functional; how it was run: as §2
Rhizopus = assay: Antifungal activity against Rhizopus CL35 by agar dilution method; format: functional; how it was run: as §2
[3] = tested on: Trichophyton mentagrophytes; assay: Antifungal activity against Trichophyton mentagrophytes ATCC 9972 by agar dilution method; format: functional; how it was run: as §2
Trichophyton rubrum = assay: Antifungal activity against Trichophyton rubrum C137 by agar dilution method; format: functional; how it was run: as §2
Bacillus cereus = assay: Antibacterial activity against Bacillus cereus ATCC 14579 at < 100 ug/mL by agar dilution method; format: functional; how it was run: as §1
Bacillus subtilis = assay: Antibacterial activity against Bacillus subtilis ATCC 23858 at < 100 ug/mL by agar dilution method; format: functional, organism-based; how it was run: as §1
Enterobacter cloacae = assay: Antibacterial activity against Enterobacter cloacae ATCC 35030 at < 100 ug/mL by agar dilution method; format: functional, organism-based; how it was run: as §1
Escherichia coli = assay: Antibacterial activity against Escherichia coli ATCC 11775 at < 100 ug/mL by agar dilution method; format: functional, organism-based; how it was run: as §1
[4] = Toxicity in Artemia salina assessed as mortality after 24 hrs; format: organism-based; conditions: in vivo
How it was run: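 Artemia salina hatched at pH 9.0 (Na2CO3), 25 °C, strong aeration, continuous light (2000 Lux). Phototropic nauplii were collected about 12 h after hatching, and groups of 10 were exposed per well to various compound concentrations for 24 h. Survivors were counted and % deaths calculated.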

Mus musculus [5] = assay: Ratio of acetyl salicylic acid ID50 to compound ID50 for inhibition of acetic acid-induced abdominal contraction in ip dosed Swiss mouse; format: functional, Abdominal cavity
Mus musculus [6] = assay: Ratio of metamizole ID50 to compound ID50 for inhibition of acetic acid-induced abdominal contraction in ip dosed Swiss mouse; format: functional, Abdominal cavity
Mus musculus [7] = assay: Antinociceptive activity in Swiss mouse assessed as inhibition of formalin-induced paw licking activity at 10 mg/kg, ip administered 30 mins before formalin challenge measured after 5 mins; format: functional; conditions: route intraperitoneal
How it was run: (§4)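 Formalin test in mice pretreated i.p. with vehicle or 10 mg/kg test agent 30 min before formalin injection. Animals were acclimatized 5 min in a glass cylinder with an angled mirror. Licking time was recorded for the early phase (0–5 min) and the late phase (15–30 min) after formalin. Values are mean ± S.E.M.; ANOVA with Dunnett's test.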

Mus musculus [8] = assay: Antinociceptive activity in Swiss mouse assessed as inhibition of formalin-induced paw licking activity at 10 mg/kg, ip administered 30 mins before formalin challenge measured after 15 to 30 mins; format: functional; conditions: route intraperitoneal; how it was run: as §4
Mus musculus [9] = assay: Antinociceptive activity in Swiss mouse assessed as inhibition of acetic acid-induced writhing at 10 mg/kg, ip administered 30 mins before acetic acid challenge measured after 20 mins relative to control; format: functional; conditions: route intraperitoneal
How it was run: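 Mice were given 10 mg/kg i.p. in Tween 80/0.9% NaCl (Tween ≤5%) 30 min before i.p. 0.6% acetic acid, at 20–22 °C. Abdominal constrictions plus hind-limb stretching were counted cumulatively over 20 min in individual funnels. Groups of six, randomized and blinded. Inhibition was calculated versus vehicle controls (10 ml/kg i.p.); ANOVA with Dunnett's test.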

Mus musculus [10] = assay: Antinociceptive activity in Swiss mouse assessed as inhibition of acetic acid-induced abdominal contraction at 0.1 to 100 mg/kg, ip administered 30 mins before acetic acid challenge measured after 20 mins relative to control; format: functional, Abdominal cavity; conditions: dose mg/kg 0.1-100; route intraperitoneal
How it was run: (§5)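 Writhing dose-response in mice: compounds at 0.1–10 mg/kg and standard drugs at 10–100 mg/kg, i.p. in Tween 80/saline, 30 min before i.p. 0.6% acetic acid. Constrictions and stretches were counted for 20 min at 20–22 °C, with six to eight animals per group. ID50 (dose halving the response versus control) was given as geometric mean with 95% confidence limits.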

Mus musculus [11] = assay: Antinociceptive activity in ip dosed Swiss mouse assessed as inhibition of acetic acid-induced abdominal contraction administered 30 mins before acetic acid challenge measured after 20 mins; format: functional; conditions: Abdominal cavity, read-out: ID50 (the source's name); how it was run: as §5
Mus musculus [12] = assay: Ratio of compound to acetyl salicylic acid activity against formalin-induced paw licking activity in Swiss mouse at 10 mg/kg, ip administered 30 mins before formalin challenge measured after 15 to 30 mins; format: functional; conditions: route intraperitoneal
Staphylococcus aureus [13] = assay: Antibacterial activity against Staphylococcus aureus ATCC 6538P by agar dilution method; format: functional
Mus musculus [14] = species on record: Mus musculus; assay: Antinociceptive activity in mouse assessed as inhibition of acetic acid-induced writhing; format: functional; conditions: read-out: ID50 (the source's name)

Row | Structure (SMILES) | Activity (Salmonella typhimurium) | Activity (Proteus mirabilis) | Activity (Aspergillus flavus) | Activity (Aspergillus niger) | Activity [1] | Activity (Streptococcus agalactiae) | Activity (Pseudomonas aeruginosa) | Activity (Staphylococcus aureus [2]) | Activity (Bacillus cereus) | Activity (Bacillus subtilis) | Activity (Enterobacter cloacae) | Activity (Escherichia coli) | LC50 at 24 h [4] [µg/mL] | Ratio (Mus musculus [5]) | Ratio (Mus musculus [6]) | inhibition in vivo at 10 mg/kg (Mus musculus [7]) [%] | inhibition in vivo at 10 mg/kg (Mus musculus [8]) [%] | inhibition in vivo at 10 mg/kg (Mus musculus [9]) [%] | inhibition (INH) (Mus musculus [10]) [%] | ED50 (Mus musculus [11]) [µmol/kg] | further results
1 | Cc1c(N2C(=O)C(Cl)=C(Nc3ccc(Br)cc3)C2=O)c(=O)n(-c2ccccc2)n1C | inactive | inactive | Active | Active | inactive | inactive | inactive | inactive | inactive | inactive | inactive | inactive | > 1000 | 233 | 284 | 11.4 | 22.5 | 97.5 | 97.5 | 0.57 | Activity (Microsporum canis): Active; Activity (Candida albicans): Active; Activity (Pichia kudriavzevii): Active; MIC (Aspergillus fumigatus): > 100 µg/mL; MIC (Cryptococcus neoformans): > 100 µg/mL; MIC (Nannizzia gypsea): > 100 µg/mL; MIC (Rhizopus): 100 µg/mL (≈ 205 µM); MIC [3]: > 100 µg/mL; MIC (Trichophyton rubrum): > 100 µg/mL
2 | Cc1c(N2C(=O)C(Cl)=C(Nc3ccc(Cl)c([N+](=O)[O-])c3)C2=O)c(=O)n(-c2ccccc2)n1C | inactive | inactive |  |  | inactive | inactive | inactive | inactive | inactive | inactive | inactive | inactive | 94.2 (≈ 193 µM) | 103 | 126 | 19.6 | 49 | 98.5 | 98.5 | 1.29 | Ratio (Mus musculus [12]): 6
3 | Cc1c(N2C(=O)C(Cl)=C(Nc3ccc(F)cc3)C2=O)c(=O)n(-c2ccccc2)n1C | inactive | inactive | Active | Active | inactive | inactive | inactive | inactive | inactive | inactive | inactive | inactive | > 1000 | 182 | 222 | 28.9 | 4.5 | 93.2 | 96.7 | 0.73 | Activity (Microsporum canis): Active; Activity (Candida albicans): Active; Activity (Pichia kudriavzevii): Active; MIC (Aspergillus fumigatus): > 100 µg/mL; MIC (Cryptococcus neoformans): > 100 µg/mL; MIC (Nannizzia gypsea): 100 µg/mL (≈ 234 µM); MIC (Rhizopus): > 100 µg/mL; MIC [3]: > 100 µg/mL; MIC (Trichophyton rubrum): > 100 µg/mL
4 | Cc1c(N2C(=O)C(Cl)=C(Cl)C2=O)c(=O)n(-c2ccccc2)n1C | inactive | inactive |  |  | inactive | inactive | inactive | inactive | inactive | inactive | inactive | inactive |  |  |  |  |  | 99 | 99 | 10.8 | MIC (Staphylococcus aureus [13]): 250 µg/mL (≈ 710 µM); ED50 (Mus musculus [14]): 10.8 µmol/kg
5 | Cc1c(N2C(=O)C(Cl)=C(Nc3ccc(Cl)cc3)C2=O)c(=O)n(-c2ccccc2)n1C | inactive | inactive |  |  | inactive | inactive | inactive | inactive | inactive | inactive | inactive | inactive | > 1000 | 33 |  | 28.2 | 29.3 | 97.4 | 97.4 | 4.05 | 
